Reference: ChEMBL document CHEMBL1149849, “Capnellenes from the Formosan soft coral Capnella imbricata” (2008)
The source made the active and inactive calls. The calls are words filed in the database; no cut-off is given here.

Key:
[1] = test system: RAW264.7; test: Antiinflammatory activity against LPS-stimulated mouse RAW264.7 cells assessed as reduction of iNOS level at 10 uM after 16 hrs by DC protein assay; type: functional
Procedure, shortened: (§1)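 RAW264.7 cells activated with E. coli LPS (0.01 µg/mL) for 16 h with or without test compound. Cells washed in ice-cold PBS, lysed, and centrifuged at 20000g, 30 min, 4 °C. Supernatant protein measured by DC assay (Lowry-modified); equal protein loaded for SDS-PAGE, transferred to PVDF, blocked, and probed 180 min with anti-iNOS or anti-COX-2 (1:1000). Levels reported relative to LPS-only control.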

[2] = test system: RAW264.7; test: Antiinflammatory activity against LPS-stimulated mouse RAW264.7 cells assessed as reduction of COX2 level at 10 uM after 16 hrs by DC protein assay; type: functional; procedure, shortened: as §1

Compound | Activity [1] | Activity [2]
C=C1[C@@H](OC(C)=O)C[C@H]2C[C@]3(C)CCC(C)(C)[C@@H]3[C@@]12OC(C)=O | inactive | inactive
C=C1C(=O)C[C@H]2C[C@]3(C)CCC(C)(C)[C@@H]3[C@@]12O | 34.8 | inactive
CC1(C)CC[C@@]2(C)C[C@@H]3CC(=O)C(CO)=C3[C@@H]12 | inactive | inactive
C=C1[C@@H](O)C[C@H]2C[C@]3(C)CCC(C)(C)[C@@H]3[C@@]12O | 1.2 | 24.8
C=C1[C@@H](O)C[C@H]2C[C@]3(CO)CCC(C)(C)[C@@H]3[C@@]12O | inactive | inactive
C=C1[C@@H](OC(C)=O)C[C@H]2C[C@]3(C)CCC(C)(C)[C@@H]3[C@@]12O | 54.4 | 62.9
C=C1[C@H]2[C@@H](C[C@@H]1O)C[C@]1(C)CCC(C)(C)[C@H]21 | inactive | inactive
C=C1[C@H]2[C@@H](C[C@@H]1OC(C)=O)C[C@]1(C)CCC(C)(C)[C@H]21 | inactive | inactive
C=C1[C@H]2[C@@H](C[C@@H]1O)C[C@]1(C)CC[C@](C)(CO)[C@H]21 | inactive | inactive
